Reference: ChEMBL document CHEMBL4732214, “Highly Selective Y Receptor Antagonist Binds in an Allosteric Binding Pocket” (J Med Chem, 2021)
Activity calls are given as the source filed them. The rule behind the calls is not given here.

How the values were obtained:
[1] = target: Neuropeptide Y receptor type 4 (Mus musculus); assay: Allosteric antagonist activity at NPY4R in mouse descending colon mucosa assessed as reduction in rPP-induced ion transport by electrophysiology
[2] = tested on: COS7; assay: Allosteric antagonist activity at human NPY4R W2.70 position mutant expressed in COS7 cells co-expressing Gqi5-alpha assessed as inhibition of PP-induced Ca2+ flux by Fluo-2 AM dye based fluorescent assay; format: cell-based
Method in brief: (§1)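 COS7 cells transiently cotransfected overnight with 3 μg receptor-eYFP variant plasmid and 1 μg Δ6Gαqi4myr, reseeded next day. Fluo2-AM (2.4 μM) Ca²⁺ assay in HBSS/HEPES/probenecid pH 7.4. Compound concentration series added after 20 s baseline, PP at EC80 added 110 s later. Responses as x-fold over basal, normalized to 1 μM PP. N ≥ 3.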

[3] = tested on: COS7; assay: Allosteric antagonist activity at human NPY4R Q3.32 position mutant expressed in COS7 cells co-expressing Gqi5-alpha assessed as inhibition of PP-induced Ca2+ flux by Fluo-2 AM dye based fluorescent assay; format: cell-based
Method in brief: as §1

[4] = target: T1, Neuropeptide Y receptor type 2 (Mus musculus) (UniProt P97295); assay: Allosteric antagonist activity at NPY2R in mouse descending colon mucosa assessed as reduction in PYY-induced ion transport at 30 uM by electrophysiology
T1 sequence (whole entry): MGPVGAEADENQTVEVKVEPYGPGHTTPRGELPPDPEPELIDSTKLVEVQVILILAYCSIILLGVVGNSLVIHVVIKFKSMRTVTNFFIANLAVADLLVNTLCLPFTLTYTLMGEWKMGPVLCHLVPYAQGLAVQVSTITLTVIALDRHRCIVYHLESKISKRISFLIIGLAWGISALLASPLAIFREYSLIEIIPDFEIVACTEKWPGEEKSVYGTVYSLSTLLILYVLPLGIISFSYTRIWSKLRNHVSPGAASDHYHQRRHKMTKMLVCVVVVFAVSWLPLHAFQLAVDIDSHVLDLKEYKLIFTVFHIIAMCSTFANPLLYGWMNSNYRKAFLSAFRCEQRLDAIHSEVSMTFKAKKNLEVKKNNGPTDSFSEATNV

[5] = target: T2, Neuropeptide Y receptor type 1 (Mus musculus) (UniProt Q04573); assay: Allosteric antagonist activity at NPY1R in mouse descending colon mucosa assessed as reduction in PYY-induced ion transport at 0.3 to 30 uM by electrophysiology; conditions: dose 0.3-30 µM
T2 sequence (whole entry): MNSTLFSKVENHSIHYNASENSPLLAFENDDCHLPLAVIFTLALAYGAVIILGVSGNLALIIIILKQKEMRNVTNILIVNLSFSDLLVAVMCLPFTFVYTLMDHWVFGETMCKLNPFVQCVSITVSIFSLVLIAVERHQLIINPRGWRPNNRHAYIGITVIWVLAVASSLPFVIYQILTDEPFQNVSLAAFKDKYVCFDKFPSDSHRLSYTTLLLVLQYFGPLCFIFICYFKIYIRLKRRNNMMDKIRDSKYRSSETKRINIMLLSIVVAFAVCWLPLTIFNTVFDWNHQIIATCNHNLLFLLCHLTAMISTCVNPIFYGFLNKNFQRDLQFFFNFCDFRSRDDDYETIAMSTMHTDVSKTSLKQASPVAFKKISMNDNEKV

[6] = tested on: COS7; assay: Allosteric antagonist activity at human NPY4R Y1.39 position mutant expressed in COS7 cells co-expressing Gqi5-alpha assessed as inhibition of PP-induced Ca2+ flux by Fluo-2 AM dye based fluorescent assay; format: cell-based; conditions: dose 15.0 µM
Method in brief: as §1

[7] = target: T2, Neuropeptide Y receptor type 1 (Mus musculus); assay: Allosteric antagonist activity at NPY1R in mouse descending colon mucosa assessed as reduction in PYY-induced ion transport at 30 uM by electrophysiology
[8] = tested on: COS7; assay: Allosteric antagonist activity at human NPY4R T2.61 position mutant expressed in COS7 cells co-expressing Gqi5-alpha assessed as inhibition of PP-induced Ca2+ flux by Fluo-2 AM dye based fluorescent assay; format: cell-based
Method in brief: as §1

[9] = tested on: COS7; assay: Allosteric antagonist activity at human NPY4R F7.35 position mutant expressed in COS7 cells co-expressing Gqi5-alpha assessed as inhibition of PP-induced Ca2+ flux by Fluo-2 AM dye based fluorescent assay; format: cell-based
Method in brief: as §1

[10] = tested on: COS7; assay: Allosteric antagonist activity at human NPY4R F4.60 position mutant expressed in COS7 cells co-expressing Gqi5-alpha assessed as inhibition of PP-induced Ca2+ flux by Fluo-2 AM dye based fluorescent assay; format: cell-based
Method in brief: as §1

[11] = tested on: COS7; assay: Allosteric antagonist activity at human NPY4R Y2.64 position mutant expressed in COS7 cells co-expressing Gqi5-alpha assessed as inhibition of PP-induced Ca2+ flux by Fluo-2 AM dye based fluorescent assay; format: cell-based
Method in brief: as §1

[12] = target: T3, Neuropeptide Y receptor type 4 (Homo sapiens, UniProt P50391); assay: Allosteric antagonist activity at […]-tagged human NPY4R expressed in COS7 cells co-expressing Gqi5-alpha assessed as inhibition of PP-induced Ca2+ flux by Fluo-2 AM dye based fluorescent assay relative to control; format: functional, cell-based; conditions: read-out: IC50
[13] = target: T1, Neuropeptide Y receptor type 2 (Mus musculus); assay: Allosteric antagonist activity at NPY2R in mouse descending colon mucosa assessed as reduction in PYY-induced ion transport at 0.3 to 30 uM by electrophysiology; conditions: dose 0.3-30 µM
[14] = tested on: COS7; assay: Allosteric antagonist activity at human NPY4R L7.36 position mutant expressed in COS7 cells co-expressing Gqi5-alpha assessed as inhibition of PP-induced Ca2+ flux by Fluo-2 AM dye based fluorescent assay; format: cell-based
Method in brief: as §1

[15] = tested on: COS7; assay: Allosteric antagonist activity at human NPY4R Q2.58 position mutant expressed in COS7 cells co-expressing Gqi5-alpha assessed as inhibition of PP-induced Ca2+ flux by Fluo-2 AM dye based fluorescent assay; format: cell-based
Method in brief: as §1

[16] = tested on: COS7; assay: Allosteric antagonist activity at human NPY4R S3.28 position mutant expressed in COS7 cells co-expressing Gqi5-alpha assessed as inhibition of PP-induced Ca2+ flux by Fluo-2 AM dye based fluorescent assay; format: cell-based
Method in brief: as §1

[17] = target: T3, Neuropeptide Y receptor type 4; assay: Allosteric antagonist activity at […]-tagged human NPY4R expressed in COS7 cells co-expressing Gqi5-alpha assessed as inhibition of PP-induced inositol phosphate accumulation by IP-one assay; format: functional, cell-based; conditions: filed as allosteric antagonist
Method in brief: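 IP-One Gq HTRF assay in COS7 cells stably expressing Y4R-eYFP and Δ6Gαqi4myr, 8000 cells/well seeded overnight. Compound or DMSO added, then PP stimulation in HBSS + 20 mM LiCl for 1 h at 37 °C. Cells lysed with kit antibody reagents. Emission read at 665 and 620 nm.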

[18] = target: T3, Neuropeptide Y receptor type 4; assay: Allosteric antagonist activity at […]-tagged human NPY4R expressed in COS7 cells co-expressing Gqi5-alpha assessed as inhibition of PP-induced Ca2+ flux by Fluo-2 AM dye based fluorescent assay; format: functional, cell-based; conditions: filed as allosteric antagonist
[19] = tested on: COS7; assay: Allosteric antagonist activity at human NPY4R A3.29 position mutant expressed in COS7 cells co-expressing Gqi5-alpha assessed as inhibition of PP-induced Ca2+ flux by Fluo-2 AM dye based fluorescent assay; format: cell-based
Method in brief: as §1

[20] = target: T4, Neuropeptide Y receptor type 5 (Mus musculus) (UniProt O70342); assay: Allosteric antagonist activity at NPY5R in mouse descending colon mucosa assessed as reduction in rPP-induced ion transport at 30 uM by electrophysiology
T4 sequence (whole entry): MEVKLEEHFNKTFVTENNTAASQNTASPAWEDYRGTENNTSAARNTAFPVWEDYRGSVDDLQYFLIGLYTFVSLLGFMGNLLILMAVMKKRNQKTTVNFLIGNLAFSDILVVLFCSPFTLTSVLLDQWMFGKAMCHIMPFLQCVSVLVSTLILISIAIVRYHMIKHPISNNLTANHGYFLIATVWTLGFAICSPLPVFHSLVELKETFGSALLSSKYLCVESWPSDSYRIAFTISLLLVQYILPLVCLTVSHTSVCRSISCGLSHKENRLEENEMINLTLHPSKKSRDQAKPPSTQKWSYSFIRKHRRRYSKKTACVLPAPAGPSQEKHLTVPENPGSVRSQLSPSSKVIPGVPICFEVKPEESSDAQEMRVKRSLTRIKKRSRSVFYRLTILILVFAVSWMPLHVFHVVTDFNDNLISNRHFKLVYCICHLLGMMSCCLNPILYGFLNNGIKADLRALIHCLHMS
Method in brief: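 Mouse descending colon mucosae (0.14 cm² exposed) in Ussing chambers, Krebs−Henseleit both sides, oxygenated, 37 °C, voltage-clamped at 0 mV. After stable basal Isc (20 min), DMSO (0.3%) or antagonist 300 nM–30 μM added basolaterally, then VIP 10 nM (10−15 min), then rPP 30 nM to lower Isc, then PYY 10 nM 15 min later. Isc changes pooled, mean ± SEM, N = 5.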

T3 sequence (P50391 whole entry): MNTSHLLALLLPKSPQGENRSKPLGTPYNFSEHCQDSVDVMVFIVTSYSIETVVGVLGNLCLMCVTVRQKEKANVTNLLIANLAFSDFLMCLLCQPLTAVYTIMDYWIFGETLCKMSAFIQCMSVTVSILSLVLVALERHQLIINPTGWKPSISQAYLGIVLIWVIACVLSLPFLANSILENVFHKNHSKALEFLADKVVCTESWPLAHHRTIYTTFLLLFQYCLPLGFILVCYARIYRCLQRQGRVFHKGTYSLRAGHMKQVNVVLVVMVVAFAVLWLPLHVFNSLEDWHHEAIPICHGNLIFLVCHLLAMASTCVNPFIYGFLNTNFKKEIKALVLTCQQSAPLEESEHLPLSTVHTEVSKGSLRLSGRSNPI

- IC50 [1]: 3.8 µM
- inhibition ([1]; filed as allosteric antagonist): Dose-dependent effect
- inhibition [4]: inactive
- inhibition [5]: inactive
- inhibition [7]: inactive
- IC50 [12]: 2700 nM
- inhibition [13]: inactive
- inhibition [17]: Active
- Kb [18]: 380 nM
- inhibition [18]: Dose-dependent effect
- pKb [18]: 6.4
- inhibition [20]: inactive
Compound: CS(=O)(=O)N1CCCC[C@H]1C(=O)Nc1nc2cc3c(cc2s1)OCCO3
- inhibition [2]: inactive
- inhibition [3]: inactive
- inhibition [6]: inactive
- inhibition [8]: inactive
- inhibition [9]: inactive
- inhibition [10]: inactive
- inhibition [11]: inactive
- inhibition [14]: inactive
- inhibition [15]: inactive
- inhibition [16]: inactive
- inhibition [19]: inactive
